Hits are enriched below; roughly 12% of the tested compounds scored in any of these assays.
ABCG2 inh: ABCG2 efflux pump inhibitors, primary screen, multiplex with ABCB1, IgMXP3 cells, flow cytometry; inhibition, % at 6.6 µM; AID 1325, 2008; actives 0.1% (n = 190,000); JC-1 efflux; Broad substrate specificity ATP-binding cassette transporter ABCG2 (Homo sapiens), Q9UNQ0;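 active = inhibition above 80%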;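 also: 0% = DMSO and 100% = nicardipine control wells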
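Incubation: cells with compound and JC-1, 10 min at 25 °C, rotating, no wash / Test system: IgMXP3 (ABCG2) plus far-red-tagged CCRF-Adr (ABCB1) cells / Compound dosing: one concentration, 6.6 µM final / Also added: JC-1 fluorescent substrate / Evaluation: efflux inhibition in percent versus controls / Detection: flow cytometry, 530 nm JC-1 signal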
RAM network inh: inhibitors of the yeast RAM network, primary screen, dse1pr::URA3 reporter, 5-FOA selection; actives 1.8% (n = 190,000); S. cerevisiae dse1pr::URA3 reporter, 5-FOA growth OD615, 2 d; analog-sensitive cbk1-as2 kinase mutant strain; inhibition, % at 50 µM; AID 868, 2007;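 active = inhibition above a set limit, 3 SD over mean compound inhibition, cut at about 8.4% in these data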;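 also: 0% = DMSO-only wells with no growth and 100% = 10 µM 1-NA-PP1 full growth; inhibition rescues growth on 5-FOA so higher OD means more RAM inhibition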
L major viab: Leishmania major promastigote growth inhibition, primary screen; AID 1063, 2008; inhibition, % at 10 µM; actives 9% (n = 200,000); Leishmania major promastigotes, resazurin fluorescence viability; in the data active = inhibition above about 50%;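 also: promastigotes grown with compound for 44 hours at 28 °C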
WT yeast gro inh: growth inhibition of WT strain, primary screen, mitochondrial fusion inhibitor project, WT and mutant strains, chemical genetic; mitochondrial fusion phenotypic screen; inhibition, % at 10 µM; actives 2.1% (n = 190,000); AID 1362, 2008; in the data active = inhibition above about 58%; tested in S. cerevisiae
ABCB1 block: ABCB1 efflux pump inhibitors, primary screen, cell-based, multiplex, flow cytometry, ABCG2 counter-screen; ATP-dependent translocase ABCB1 (Homo sapiens), P08183; CCRF-Adr cells, JC-1 efflux; inhibition, % at 6.6 µM; actives 0.067% (n = 190,000); in the data active = inhibition above about 40%;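 also: 0% = vehicle and 100% = reference inhibitor; higher value means more JC-1 retained so stronger ABCB1 efflux block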
An asterisk follows results filed as active; . = not tested or not shown.

SMILES	ABCG2 inh	RAM network inh	L major viab	WT yeast gro inh	ABCB1 block
C/C=C/c1ccc(OCCCCN2CCN(CC)CC2)c(OC)c1	1	-1	86*	-3	1
Cc1oc(-c2ccc(Cl)cc2)nc1CN1CCC(C(=O)NCCCN2CCOCC2)CC1	1	1	101*	-2	0
Clc1cccc(OCCCN2CCCC2)c1Cl	-1	2	1	6	0
CCn1c(SCC(=O)N/N=C/C(C)=C\c2ccco2)nnc1-c1ccccc1	8	0	9	-3	0
COc1ccccc1NS(=O)(=O)c1cc(C(=O)NCCC(C)C)ccc1F	8	0	8	7	2
Oc1cccc(NC(=S)Nc2ccc(SC(F)F)cc2)c1	-8	1	61*	48	-2
COc1ccc(Nc2sc(C(=O)Nc3cccc(Cl)c3)c(N)c2C(=O)Nc2ccccc2OC)cc1	-2	9.7*	-8	12	-1
C#CCOc1ccc(/C=N/O)cc1Cl	6	1	55*	13	0
CN1CCN(C(CC(=O)Nc2cccc(O)c2)C(=O)O)CC1 (stereo not drawn)	2	0	-3	8	2
CC(=O)c1nc(N2C(=O)CC(Cc3cc(C)cc(C)c3)C2=O)sc1C (stereo not drawn)	10	-1	54*	1	.
COc1cccc(/C=N/NC(=O)C(=O)N2CCCC2)c1O	1	1	53*	-10	0
CC(C)C(C)(C#N)NC(=O)CSc1nc(C2CCCCC2)n(-c2ccccc2)n1 (stereo not drawn)	19	6	80*	-1	5
O=C(Nc1ccc2c(c1)nc1n2CCN(Cc2ccccc2)C1)c1cccs1	2	1	48	63*	1
O=C(Nc1nc(-c2ccccn2)cs1)C1CC1	1	1	86*	10	0
Cc1ccc(NC(=O)c2ccc([N+](=O)[O-])o2)c(C)c1	4	0	94*	11	0
Cc1ccsc1/C=N/NC(=O)CNC(=O)c1ccc(S(=O)(=O)N(C)C)cc1	2	0	52*	-6	0
COc1cc(OC)cc(C(=O)Nc2cccc(N3CCCC3)c2)c1	5	2	72*	4	0
COc1cccc(CN2CCN(Cc3cccn3-c3cccnc3)CC2CCO)c1 (stereo not drawn)	0	2	-3	3	0
COC(=O)c1ccc(N2C(=O)Nc3ccccc3N2O)cc1	4	1	4	4	0
CN1CCCN(C(=O)/C=C/c2ccc(Cl)cc2Cl)CC1	-1	0	99*	1	-1
O=C(N/N=C/c1ccc(O)cc1)c1csc2c1CCCC2	56	2	-2	1	-1
O=S(=O)(c1ccccc1)c1nc(-c2cccs2)oc1NCC1CCCO1 (stereo not drawn)	0	-1	86*	-5	0
CC(=O)Nc1ccccc1C(=O)C(=O)Nc1ccc(Cl)cc1	4	3	2	-3	1
O=C(Nc1ccc2nc(-c3ccco3)c(-c3ccco3)nc2c1)N1CCCCCC1	-2	3	-7	-17	-1
Brc1c(OCCOCCn2cncn2)ccc2ccccc12	11	-1	65*	8	1
SMILES	ABCG2 inh	RAM network inh	L major viab	WT yeast gro inh	ABCB1 block
Clc1ccc2oc(-c3ccccc3)nc2c1	2	0	-2	1	0
COCCCN(C(=S)Nc1ccc(OC)cc1)C(C)c1ccncc1 (stereo not drawn)	8	1	3	-5	0
Cc1cc(-c2nnc(CCC(=O)N3CCN(Cc4cccnc4)CC3)o2)c(C)o1	-1	0	2	-4	0
O=C(CCN1CCOCC1)Nc1ccc2c(c1)CCC2	0	0	4	-13	1
CC(C)(C)c1nc(SCC(=O)Nc2nc3c(s2)CCCC3)c2ccccc2n1	1	1	80*	35	0
CCN(CC)S(=O)(=O)c1ccc(Cl)c(C(=O)Nc2cc(C)nn2-c2ccccc2)c1	4	-1	65*	5	1
CCN(CC)S(=O)(=O)c1ccc(C)c(NC(=S)N2CCN(Cc3ccc4c(c3)OCO4)CC2)c1	1	2	96*	4	0
CCOc1ccc(Cc2c(Cl)nc(SC)nc2OC)cc1	8	9.4*	-6	46	1
COc1ccc(CN(Cc2cccnc2)S(=O)(=O)c2ccc(-n3cnnn3)c(C)c2)cc1OC	1	0	87*	0	1
N#C/C(=C\c1cn(-c2ccccc2)nc1-c1cccnc1)c1nnc2n1CCCCC2	3	0	12	7	3
Cc1ccc(NC(=S)NC2CCN(Cc3ccccc3)CC2)cc1	6	0	100*	4	0
O=C(/C=C/c1ccccc1Cl)c1cccnc1	4	0	98*	19	0
CC1CCN(C(=O)CN(c2ccc(Cl)c(C(F)(F)F)c2)S(C)(=O)=O)CC1	8	2	69*	-2	2
COc1ccccc1CN1C[C@@H]2C[C@@H](c3ccc(C)cc3)N3CCC[C@@]23C1=O	2	3	-1	4	1
CC1=C(C(=O)OC(C)C)C(c2cccc([N+](=O)[O-])c2)n2c(cc(=O)[nH]c2=S)N1 (stereo not drawn)	-6	2	-5	13	-1
O=C(COC(=O)c1ccc(CO)cc1)Nc1ccc(OC(F)F)cc1	2	2	-5	-6	0
CCCn1c(CNc2ccc(Br)cc2)nc2ccccc21	3	4	97*	44	1
Cc1ccc(N/C(=N/S(=O)(=O)c2cccs2)c2ccccc2)c(C)c1	0	0	9	-6	0
COc1ccc(CNc2nc3ccccc3n2CCN2CCCCC2)cc1	1	1	38	8	0
CC1CC(C)CN(c2cc(=O)n(Cc3ccc(F)cc3)c(=O)[nH]2)C1 (stereo not drawn)	7	2	10	6	1
COc1cc2c(cc1NC(=O)CSc1ccc(C)cc1)oc1ccccc12	0	4	0	40	0
Cn1c(O)c(N=NC(=O)c2cccc(S(=O)(=O)N3CCCCC3)c2)c2ccccc21	3	8.9*	2	-3	2
Clc1ccc(-c2csc(N3CCOCC3)n2)cc1	9	1	-8	5	0
COC(=O)CCCC(=O)N1CCCC(C(=O)c2ccc(OC)cc2C)C1 (stereo not drawn)	3	-1	-5	-11	1
N#Cc1c(NC(NC(=O)c2ccco2)C(=O)c2ccccc2)sc2c1CCCC2 (stereo not drawn)	1	3	0	62*	0
COC(=O)c1sccc1NC(=O)c1cc(OC)cc(OC)c1	15	4	-1	12	0

Screens (PubChem)
